Laboratory results from ChEMBL document CHEMBL1145403, “Structure-based design of flavonoid compounds as a new class of small-molecule inhibitors of the anti-apoptotic Bcl-2 proteins” (J Med Chem, 2007).
The source made the active and inactive calls. The calls are words filed in the database; no cut-off is given here.

Experiments:
[1] = target: Induced myeloid leukemia cell differentiation protein Mcl-1 (Homo sapiens, UniProt Q07820); assay: Displacement of FAM-Bim peptide from human Mcl1 by fluorescence polarization assay
Chain of Induced myeloid leukemia cell differentiation protein Mcl-1 (Q07820 whole entry): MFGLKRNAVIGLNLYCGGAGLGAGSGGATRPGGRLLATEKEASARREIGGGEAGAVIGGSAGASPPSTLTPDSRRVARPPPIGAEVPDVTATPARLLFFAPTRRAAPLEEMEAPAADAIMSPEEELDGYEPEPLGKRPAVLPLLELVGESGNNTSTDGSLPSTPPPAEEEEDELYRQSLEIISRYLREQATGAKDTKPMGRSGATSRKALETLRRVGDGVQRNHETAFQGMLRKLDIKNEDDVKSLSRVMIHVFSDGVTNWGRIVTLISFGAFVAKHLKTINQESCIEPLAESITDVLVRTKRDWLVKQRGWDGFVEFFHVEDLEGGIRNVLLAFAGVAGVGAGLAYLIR
Procedure, shortened: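 Compound added from DMSO, 4 h incubation, polarization at ex 485/em 530 nm. IC50 by nonlinear least-squares fit; Ki from the FP equation.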

MDA-MB-231 [2] = assay: Growth inhibition of human MDA-MB-231 cells after 4 days by WST-based assay; type: functional, cell-based; conditions: MDA-MB-231, 96 h
Procedure, shortened: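 Cells seeded at 3-4 × 10^3/well together with graded compound concentrations and cultured 4 days. WST-8 added at 10% final, then 2-3 h at 37°C. Absorbance read at 450 nm. IC50 = 50% growth inhibition relative to untreated cells.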

[3] = target: Apoptosis regulator Bcl-2 (Homo sapiens, UniProt P10415); assay: Displacement of FAM-Bim peptide from human Bcl2 by fluorescence polarization assay
Chain of Apoptosis regulator Bcl-2 (P10415 whole entry): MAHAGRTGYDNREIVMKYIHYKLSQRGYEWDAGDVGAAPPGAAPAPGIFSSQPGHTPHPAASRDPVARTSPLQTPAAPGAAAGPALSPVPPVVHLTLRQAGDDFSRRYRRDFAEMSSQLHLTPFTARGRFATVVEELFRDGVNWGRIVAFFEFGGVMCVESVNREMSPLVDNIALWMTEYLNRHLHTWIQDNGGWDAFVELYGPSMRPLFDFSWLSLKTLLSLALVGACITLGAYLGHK

MDA-MB-231 [4] = assay: Induction of apoptosis in human MDA-MB-231 cells at 0.5 uM after 3 days by Annexin V/propidium iodide staining-based flow cytometry
MDA-MB-231 [5] = assay: Induction of apoptosis in human MDA-MB-231 cells after 3 days by Annexin V/propidium iodide staining-based flow cytometry
MDA-MB-231 [6] = assay: Induction of apoptosis in human MDA-MB-231 cells at 1 uM after 3 days by Annexin V/propidium iodide staining

| Ki [1] | IC50 (MDA-MB-231 [2]) | Activity [1] | Activity [3] | Ki [3] | SMILES | Activity (MDA-MB-231 [4]) | Activity (MDA-MB-231 [5]) | Activity (MDA-MB-231 [6]) |
| --- | --- | --- | --- | --- | --- | --- | --- | --- |
| – | > 100 µM | inactive | inactive | – | COc1c(OC)c(OC)c2c(=O)c(-c3ccc(-c4c(C)oc5c(CC(C)C)c(OC)c(OC)c(OC)c5c4=O)cc3)c(C)oc2c1CC(C)C | – | – | – |
| 0.4 µM | 5.3 µM | – | – | 0.34 µM | Cc1oc2c(CC(C)C)c(O)c(O)c(O)c2c(=O)c1-c1ccccc1 | – | – | – |

More lines, now with the values behind:

| SMILES | Ki [1] | IC50 (MDA-MB-231 [2]) | Activity [1] | Activity [3] | Ki [3] | Activity (MDA-MB-231 [4]) | Activity (MDA-MB-231 [5]) | Activity (MDA-MB-231 [6]) |
| --- | --- | --- | --- | --- | --- | --- | --- | --- |
| Cc1cc2c(C(C)C)c(O)c(O)c(C=O)c2c(O)c1-c1c(C)cc2c(C(C)C)c(O)c(O)c(C=O)c2c1O [GOSSYPOL] | 0.28 µM | 1.9 µM | – | – | – | – | – | – |
| Cc1oc2c(CC(C)C)c(O)c(O)c(O)c2c(=O)c1-c1ccc(-c2c(C)oc3c(CC(C)C)c(O)c(O)c(O)c3c2=O)cc1 | 0.018 µM | 0.11 µM | – | – | 0.017 µM | 24.5% | Dose-dependent effect | 64.4% |
| Cc1cc(=O)c2c(O)c(O)c(O)c(CC(C)C)c2o1 | 1.69 µM | 30 µM | – | – | 0.73 µM | – | – | – |
